Source: ChEMBL document CHEMBL1938298, “Synthesis and characterization of [¹²⁵I]2-iodo N-[(S)-{(S)-1-methylpiperidin-2-yl}(phenyl)methyl]3-trifluoromethyl-benzamide as novel imaging probe for glycine transporter 1” (Bioorg Med Chem, 2011)

Columns and labels:
Intestine = experiment: Drug uptake in ddY mouse intestine at 11.1 kBq, iv after 0.5 min by gamma counting; type: ADME, organism-based; conditions: in vivo
How it was run: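 Male ddY mice (6 weeks, 30–35 g) received about 11.1 kBq [125I]tracer in 0.1 mL i.v. via tail vein. Killed at set times, organs dissected and weighed, radioactivity gamma counted. Reported as % injected dose/g tissue, mean ± SD, n = 5–6.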

Nucleic Acid = experiment: Ratio of drug level in brain to blood in ddY mouse at 11.1 kBq, iv after 60 min by gamma counting; type: ADME, organism-based; conditions: 1 h

CN1CCCC[C@H]1[C@@H](NC(=O)c1cccc(C(F)(F)F)c1[125I])c1ccccc1
Drug uptake (Intestine): 0.81 % ID/g | Ratio (Nucleic Acid): 2.32
